The source made the active and inactive calls. The calls are words filed in the database; no cut-off is given here.
Tests used:
HaCaT [1] = test: Phototoxicity against human HaCaT cells assessed as appearance of rounded cells at LD50 after 24 hrs by acridine orange/ethidium bromide staining-based assay in presence of 0.25 to 0.5 J/cm'2 UVA light; format: cell-based
Summary of the method: (§1)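 Cells (HaCaT, HeLa in DMEM; HEp-2 in RPMI; 10% FBS) at 60–70% confluence were incubated 6 h with 3·10^-6 M photosensitizer (DMSO stock diluted in medium with 1% FBS, final DMSO <0.5%). Medium was replaced and cells were given 0.25 J/cm² UVA (300–400 nm). 24 h later, cells were stained live with 50 µg/ml AO plus 50 µg/ml EtBr in PBS. Within 15 min, 200 cells per condition were scored as living, rounded, apoptotic or necrotic.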

[2] = Induction of microtubule disruption in human HaCaT cells at LD50 after 24 hrs by immunofluorescence assay in presence of UVA light; format: cell-based
HeLa [3] = test: Induction of necrosis in human HeLa cells at LD50 after 24 hrs by acridine orange/ethidium bromide staining-based assay in presence of 0.25 to 0.5 J/cm'2 UVA light; format: functional, cell-based
HaCaT [4] = test: Induction of cell morphological changes in human HaCaT cells assessed as appearance of apoptotic cells with membrane blebbing at 3 to 5 uM after 24 hrs by Hoechst 33258 staining-based phase contrast microscopy in presence of UVA light
HaCaT [5] = test: Induction of cell morphological changes in human HaCaT cells assessed as cell elongation at 3 to 5 uM after 24 hrs by Hoechst 33258 staining-based phase contrast microscopy in presence of UVA light
HEp-2 [6] = test: Induction of cell morphological changes in human Hep2 cells assessed as cytoplasmic retraction at 3 to 5 uM after 24 hrs by Hoechst 33258 staining-based phase contrast microscopy in presence of UVA light; format: functional
[7] = Drug uptake in golgi apparatus of human HaCaT cells at 1 uM after 6 hrs by NBD dye-based fluorescence microscopy; format: ADME, cell-based
Summary of the method: (§2)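 Cells grown on glass coverslips were incubated with 1×10^-6 M photosensitizer for 6 h at 37 °C, washed twice in PBS and imaged live by fluorescence microscopy. Organelle probes (ER-Tracker, ex 374/em 430 nm; NBD-Golgi, ex 466/em 536 nm) were applied for 30 min at the supplier's concentrations, and their patterns were compared with the compound signal.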

HaCaT [8] = test: Induction of cell morphological changes in human HaCaT cells assessed as cytoplasmic retraction at 3 to 5 uM after 24 hrs by Hoechst 33258 staining-based phase contrast microscopy in presence of UVA light
HaCaT [9] = test: Induction of necrosis in human HaCaT cells at LD50 after 24 hrs by acridine orange/ethidium bromide staining-based assay in presence of 0.25 to 0.5 J/cm'2 UVA light; format: cell-based
HEp-2 [10] = test: Induction of cell morphological changes in human Hep2 cells assessed as cytoplasmic vacuolization at 3 to 5 uM after 24 hrs by Hoechst 33258 staining-based phase contrast microscopy in presence of UVA light; format: functional
[11] = Induction of singlet-oxygen generation at 5 x 10^-5 M irradiated at 380 nm by uric acid degradation assay; format: physicochemical; details: 0.38 µM
HEp-2 [12] = test: Induction of cell morphological changes in human Hep2 cells assessed as cellular stretching at 3 to 5 uM after 24 hrs by Hoechst 33258 staining-based phase contrast microscopy in presence of UVA light; format: functional
HEp-2 [13] = test: Induction of apoptotic morphological changes in human Hep2 cells at LD50 after 24 hrs by Hoechst 33258 staining-based fluorescence microscopy in presence of UVA light; format: functional, cell-based
HEp-2 [14] = test: Induction of cell morphological changes in human Hep2 cells assessed as cell detachment from substrate at 3 to 5 uM after 24 hrs by Hoechst 33258 staining-based phase contrast microscopy in presence of UVA light; format: functional
[15] = Dark toxicity against human HaCaT cells assessed as cell survival at 10 uM incubated for 6 hrs measured after 24 hrs by MTT assay; format: cell-based; details: read-out: Survival
Summary of the method: (§3)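 Cells (HaCaT and HeLa in DMEM, HEp-2 in RPMI, each with 10% FBS, at 37 °C and 5% CO2) were treated at 60–70% confluence. The compound was added from a 10^-3 M DMSO stock in medium with 1% FBS (final DMSO <0.5%) at 3·10^-6 to 2.5·10^-5 M and kept in the dark (6 h per table footnote, 18 h per methods). After 24 h, MTT at 50 µg/mL for 4 h, read at 542 nm as % of control OD.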

HEp-2 [16] = test: Induction of microtubule disruption in human Hep2 cells assessed as increase in mitotic index at LD50 after 24 hrs by immunofluorescence assay in presence of UVA light; format: cell-based
[17] = Drug uptake in endoplasmic reticulum of human HaCaT cells at 1 uM after 6 hrs by ER-tracker dye-based fluorescence microscopy; format: ADME, cell-based; summary of the method: as §2
HeLa [18] = test: Phototoxicity against human HeLa cells assessed as appearance of rounded cells at LD50 after 24 hrs by acridine orange/ethidium bromide staining-based assay in presence of 0.25 to 0.5 J/cm'2 UVA light; format: functional, cell-based; summary of the method: as §1
HaCaT [19] = test: Induction of morphological changes in human HaCaT cells assessed as nuclear retraction at LD50 after 24 hrs by Hoechst 33258 staining-based fluorescence microscopy in presence of UVA light; format: cell-based
[20] = Dark toxicity against human HeLa cells assessed as cell survival at 3 uM incubated for 6 hrs measured after 24 hrs by MTT assay; format: cell-based; details: read-out: Survival; summary of the method: as §3
[21] = Induction of microtubule disruption in human HeLa cells assessed as abnormality in chromosome distribution at LD50 after 24 hrs by immunofluorescence assay in presence of UVA light; format: cell-based
[22] = Dark toxicity against human HeLa cells assessed as cell survival at 10 uM incubated for 6 hrs measured after 24 hrs by MTT assay; format: cell-based; details: read-out: Survival; summary of the method: as §3
[23] = Dark toxicity against human Hep2 cells assessed as cell survival at 5 uM incubated for 6 hrs measured after 24 hrs by MTT assay; format: cell-based, HEp-2; details: read-out: Survival; summary of the method: as §3
[24] = Phototoxicity against human Hep2 cells assessed as cell lethality at 3 to 250 uM incubated for 6 hrs followed by UV irradiation at 1 J/cm'2 measured after 24 hrs by MTT assay; format: functional, HEp-2
Summary of the method: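 Cultures at 60–70% confluence were loaded with the photosensitizer for 6 h in medium with 1% FBS and <0.5% DMSO. Medium was then replaced and cells were irradiated with UVA (300–400 nm, 15.9 W/m² at 10 cm), then washed and kept in complete medium for 24 h. Survival was read by MTT (50 µg/mL, 4 h, 542 nm) as % of untreated control OD.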

HaCaT [25] = test: Induction of necrotic morphological changes in human HaCaT cells at LD50 after 24 hrs by Hoechst 33258 staining-based fluorescence microscopy in presence of UVA light; format: cell-based
[26] = Induction of singlet-oxygen generation at 5 x 10^-5 M irradiated at 390 nm by uric acid degradation assay; format: physicochemical; details: 0.39 µM

| SMILES | Activity (HaCaT [1]) | Activity [2] | Activity (HeLa [3]) | Activity (HaCaT [4]) | Activity (HaCaT [5]) | Activity (HEp-2 [6]) | Drug uptake [7] | Activity (HaCaT [8]) | Activity (HaCaT [9]) | Activity (HEp-2 [10]) | Activity (HEp-2 [12]) | Activity (HEp-2 [13]) | Activity (HEp-2 [14]) | viability at 6 h, 10 µM [15] [%] | Activity (HEp-2 [16]) | Drug uptake [17] | Activity (HeLa [18]) | Activity (HaCaT [19]) | viability at 6 h, 3 µM [20] [%] | Activity [21] | also measured |
| --- | --- | --- | --- | --- | --- | --- | --- | --- | --- | --- | --- | --- | --- | --- | --- | --- | --- | --- | --- | --- | --- |
| COc1cc(C#Cc2ccc(C#Cc3cc(OC)c(C#CCO[C@@H]4O[C@H](CO)[C@@H](O)[C@H](O)[C@H]4O)cc3OC)c(N(C)C)c2)c(OC)cc1C#CCO[C@@H]1O[C@H](CO)[C@@H](O)[C@H](O)[C@H]1O | Toxic | Toxic | Active | Toxic | Toxic | Active | Active | Toxic | Toxic | Active | Active | Active | Active | 71.5 | Active | Active | Active | Toxic | 96.4 | Active | Activity [11]: Active; viability at 6 h, 10 µM [22]: 82.2%; viability at 6 h, 5 µM [23]: 96.3%; mortality [24]: >50%; Activity (HaCaT [25]): Toxic |
| COc1cc(C#Cc2ccc(C#CCO[C@@H]3O[C@H](CO)[C@@H](O)[C@H](O)[C@H]3O)cc2N(C)C)c(OC)cc1C#Cc1ccc(C#CCO[C@@H]2O[C@H](CO)[C@@H](O)[C@H](O)[C@H]2O)cc1N(C)C | Toxic | Toxic | Active | Toxic | Toxic | Active | Active | Toxic | Toxic | Active | Active | Active | Active | 70.2 | Active | Active | Active | Toxic | 96.6 | Active | Activity [26]: Active; viability at 6 h, 10 µM [22]: 76.9%; viability at 6 h, 5 µM [23]: 95.7%; mortality [24]: >50%; Activity (HaCaT [25]): Toxic |

Reference: ChEMBL document CHEMBL3769305, “Glucose-functionalized amino-OPEs as biocompatible photosensitizers in PDT” (Eur J Med Chem, 2016)
